Published values collected from several papers.
Compare with care: the assays were run in different laboratories.
Target: MAP/microtubule affinity-regulating kinase 3 (MARK3, Homo sapiens, UniProt P27448)

`CCS(=O)(=O)c1cc2cc(C[C@](O)(CC(C)(C)c3ccc(F)cc3C(N)=O)C(F)(F)F)[nH]c2cn1` gave a remaining binding of 100% (cell-free assay; competition with immobilised ligand; 1 µM).
`O=C(NCCCNc1nc(Nc2cccc(NC(=O)N3CCCC3)c2)ncc1C1CC1)C1CCC1` gave a remaining activity of 0% (enzyme activity; inhibitor; radiometric; 1 µM).
`COc1cc(/C=C/C(=O)CC(=O)/C=C/c2ccc(O)c(OC)c2)ccc1O` has an activity vs control of 90% (enzyme activity; inhibitor; 1 µM).
`CN(C)CC#Cc1ccc(OCCCc2sc(N3CCc4cccc(C(=O)Nc5nc6ccccc6s5)c4C3)nc2C(=O)O)c(F)c1` gave a remaining binding of 38% (cell-free assay; competition with immobilised ligand; 1 µM).
`CNc1cccc2cc(C(=O)Nc3ccc(C(=O)O)cc3)c(=O)[nH]c12` has an inhibition of -10% (enzyme activity; inhibitor; 10 µM).
`Cn1nc(C(F)(F)F)cc1-c1cnc(N2CCc3cc(S(=O)(=O)Nc4c(F)cc(Cl)cc4F)cc(N4CCCC4=O)c32)nc1` has a remaining binding of 12% (binding; competition with immobilised ligand; 1 µM).
`O=C(CSc1nc2nccnc2c(=O)n1CCc1ccccc1)Nc1nccs1` gave an inhibition of 7% (enzyme activity; inhibitor; 10 µM).
For `NS(=O)(=O)c1ccc(CNc2nc(Nc3cccc(NC(=O)N4CCCC4)c3)ncc2Br)cc1`, the remaining activity was 63% (enzyme activity; inhibitor; radiometric; 1 µM).
`COc1cccc2c(NCc3ccccc3)nc(-n3c(N)nc4ccccc43)nc12` has an inhibition of -1% (target engagement in cells; inhibitor; chemoproteomics; 20 mM).
The remaining signal of `O=C1Nc2ccc(Cl)cc2C1=Cc1cc(Cl)c(O)c(Cl)c1` is reported as 81.1% (cell-free assay; 0.5 µM).
With `FC(F)(F)Oc1cccc(-c2cnc3ccc(-c4ccncc4)nn23)c1` the activity vs control was 95% (enzyme activity; inhibitor; radiometric; 5 µM).
For `CCN(CC)CCNC(=O)c1c(C)[nH]c(/C=C2\C(=O)Nc3ccc(F)cc32)c1C`, the remaining signal was 30.4% (cell-free assay; 0.5 µM).
The remaining binding of `Nc1c(C(=O)NCc2ccc(C(=O)NCCCC3CCCCC3)cc2)cnn1-c1ccccc1` is reported as 78% (cell-free assay; competition with immobilised ligand; 0.1 µM).
With `CC/C(=N\NC(=O)NCc1cccc(O)c1)c1ccc(O)c(C)c1O` the inhibition was -16.8% (enzyme activity; inhibitor; 0.1 µM).
`O=C(NCCCNc1ccnc(Nc2cccc(NC(=O)N3CCCC3)c2)n1)C1CCC1` gave a remaining activity of 92% (enzyme activity; inhibitor; radiometric; 1 µM).
The inhibition of `COc1cc2ncnc(Nc3ccc(Oc4ccccc4)cc3C)c2cc1OC` is reported as 8% (enzyme activity; inhibitor; 1 µM).
The remaining signal of `N#CCCc1ccc2c(c1)-c1[nH]c3ccc([N+](=O)[O-])cc3c1CC(=O)N2` is reported as 67.3% (cell-free assay; 0.5 µM).
`CN1CCc2cc(Nc3ncc(C4CC4)c(NCCCNC(=O)C4CCC4)n3)ccc2C1` gave a remaining activity of -4% (enzyme activity; inhibitor; radiometric; 1 µM).
With `c1ccc(CNc2nc(N3CCOc4ccccc43)nc3c2CCCC3)cc1` the inhibition was 3% (target engagement in cells; inhibitor; chemoproteomics; 20 mM).
The inhibition of `CN(c1ncccc1CNc1nc(Nc2ccc3c(c2)CC(=O)N3)ncc1C(F)(F)F)S(C)(=O)=O` is reported as 83.5% (enzyme activity; inhibitor; 1 µM).
The remaining signal of `O=C1NC(=O)c2cc(Nc3ccc(F)cc3)c(Nc3ccc(F)cc3)cc21` is reported as 90.8% (cell-free assay; 0.5 µM).
`Cc1nn(CC(F)(F)F)cc1Nc1ncc(C2CC2)c(NCCc2c[nH]cn2)n1` has a remaining activity of 96% (enzyme activity; inhibitor; radiometric; 1 µM).
For `CN(C)C(=O)Cn1cc(-c2nc(C3(c4ccc(-c5cnc(N)nc5)cc4)CC3)no2)cn1`, the remaining binding was 100% (cell-free assay; competition with immobilised ligand; 1 µM).
For `Cc1nn(CC(F)(F)F)cc1Nc1nccc(NCCc2cnc[nH]2)n1`, the remaining activity was 126% (enzyme activity; inhibitor; radiometric; 1 µM).
For `CSc1cccnc1N1CCN(Cc2nc3ccccc3[nH]2)CC1`, the remaining binding was 98% (cell-free assay; competition with immobilised ligand; 1 µM).
The remaining activity of `O=C(NCCCNc1nc(Nc2cccc(CN3CCOCC3)c2)ncc1C1CC1)C1CCC1` is reported as -1% (enzyme activity; inhibitor; radiometric; 1 µM).
The remaining binding of `C[C@H](NC(=O)c1cnc2n1[C@](C)(Cc1ccc(C#N)cc1)C(=O)N2c1cc(Cl)c(F)c(Cl)c1)C(=O)NC1(c2ccccn2)CC1` is reported as 92% (cell-free assay; competition with immobilised ligand; 1 µM).
`Cc1nn(CC(F)(F)F)cc1Nc1ncc(C2CC2)c(NCCCNC(=O)C2CCC2)n1` gave a remaining activity of 96% (enzyme activity; inhibitor; radiometric; 1 µM).
`C[C@@H]1CN(c2cc(-c3n[nH]c4ccc(OC5(C)CC5)cc34)ncn2)C[C@H](C)O1` gave a remaining binding of 73% (cell-free assay; competition with immobilised ligand; 0.1 µM).
